# Measured values as given in ChEMBL document CHEMBL4414577, “Discovery of Pyrrolo[2,3-b]pyridine (1,7-Dideazapurine) Nucleoside Analogues as Anti-Trypanosoma cruzi Agents” (J Med Chem, 2019).
# Active and inactive are the calls of the source. The rule behind the calls is not given here.
# Tests used:
# [1] = Selectivity index, ratio for EC50 for human MRC5 SV2 cells to EC50 for Trypanosoma cruzi Tulahuen CL2 amastigotes infected in human MRC5 SV2 cells; type: toxicity, cell-based; details: read-out: Ratio EC50
# [2] = Drug metabolism in mouse liver microsomes assessed as CYP450-mediated metabolism by measuring parent compound remaining at 5 uM measured immediately in presence of NADPH by UPLC-MS analysis; type: ADME; details: read-out: Stability
# Procedure, shortened: (§1)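 Compound incubated with male mouse, rat, dog or pooled human S9 fractions, with NADPH (phase I) or […], sampled at 0, 15, 30 and 60 min. Read-out is percent parent remaining. Two independent experiments of two biological replicates; diclofenac and fluconazole used as assay controls.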
# [3] = Drug metabolism in mouse liver microsomes assessed as CYP450-mediated metabolism by measuring parent compound remaining at 5 uM incubated for 15 mins in presence of NADPH by UPLC-MS analysis; type: ADME; details: read-out: Stability; procedure, shortened: as §1
# [4] = Drug metabolism in mouse liver microsomes assessed as CYP450-mediated metabolism by measuring parent compound remaining at 5 uM incubated for 30 mins in presence of NADPH by UPLC-MS analysis; type: ADME; details: read-out: Stability; procedure, shortened: as §1
# [5] = Drug metabolism in mouse liver microsomes assessed as CYP450-mediated metabolism by measuring parent compound remaining at 5 uM incubated for 60 mins in presence of NADPH by UPLC-MS analysis; type: ADME; details: read-out: Stability
# [6] = Drug metabolism in mouse liver microsomes assessed as UGT-mediated metabolism by measuring compound remaining at 5 uM incubated for 60 mins in presence of UDPGA by UPLC-MS analysis; type: ADME; details: read-out: Stability; procedure, shortened: as §1
# [7] = Drug metabolism in rat liver microsomes assessed as CYP450-mediated metabolism by measuring parent compound remaining at 5 uM incubated for 15 mins in presence of NADPH by UPLC-MS analysis; type: ADME; details: read-out: Stability; procedure, shortened: as §1
# [8] = Drug metabolism in rat liver microsomes assessed as UGT-mediated metabolism by measuring compound remaining at 5 uM measured immediately in presence of UDPGA by UPLC-MS analysis; type: ADME; details: read-out: Stability; procedure, shortened: as §1
# [9] = Drug metabolism in rat liver microsomes assessed as UGT-mediated metabolism by measuring compound remaining at 5 uM incubated for 30 mins in presence of UDPGA by UPLC-MS analysis; type: ADME; details: read-out: Stability; procedure, shortened: as §1
# [10] = Drug metabolism in dog liver microsomes assessed as CYP450-mediated metabolism by measuring parent compound remaining at 5 uM measured immediately in presence of NADPH by UPLC-MS analysis; type: ADME, Canis lupus familiaris; details: read-out: Stability; procedure, shortened: as §1
# [11] = Drug metabolism in dog liver microsomes assessed as CYP450-mediated metabolism by measuring parent compound remaining at 5 uM incubated for 60 mins in presence of NADPH by UPLC-MS analysis; type: ADME, Canis lupus familiaris; details: read-out: Stability; procedure, shortened: as §1
# [12] = target: UDP-glucuronosyltransferases (UGTs) (Homo sapiens, UniProt O60656+O75310+O75795+P06133+P0DTE4+P0DTE5+P16662+P19224+P22309+P22310+P35503+P35504+P36537+P54855+Q6UWM9+Q9BY64+Q9HAW7+Q9HAW8+Q9HAW9); assay: Drug metabolism in human liver S9 fraction assessed as UGT-mediated metabolism by measuring compound remaining at 5 uM incubated for 30 mins in presence of UDPGA by UPLC-MS analysis; type: ADME, subcellular; details: read-out: Stability; procedure, shortened: as §1
# [13] = test system: Trypanosoma cruzi; assay: In vivo antitrypanosomal activity against Trypanosoma cruzi Y trypomastigotes infected in Swiss mouse assessed as reduction in parasitemia at 25 mg/kg, po administered twice daily via gavage for 5 days starting from 5 days post-infection and measured 8 days post-infection by light microscopic method relative to control; type: functional; parameters: scale not given: the % may be the effect or the level left
# Procedure, shortened: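 Male Swiss Webster mice (18-20 g, six per group) were infected i.p. with 10⁴ Y-strain bloodstream trypomastigotes. Treatment began at 5 dpi, only in mice with detectable parasitemia. Dosing was 25 mg/kg b.i.d. by oral gavage for 5 days, using a 2.0 mg/mL formulation in 10% EtOH, 0.1 M citrate pH 3.02. Parasites in 5 μL tail-vein blood were counted microscopically up to 30 dpi, against vehicle-treated infected mice.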
# [14] = test system: Trypanosoma cruzi; assay: In vivo antitrypanosomal activity against Trypanosoma cruzi Y trypomastigotes infected in Swiss mouse assessed as mouse survival at 25 mg/kg, po administered twice daily via gavage for 5 days starting from 5 days post-infection and measured daily up to 40 days post-infection; type: functional, organism-based
# Procedure, shortened: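 Male Swiss Webster mice (18-20 g, 4-5 weeks) infected i.p. with 10⁴ Y-strain bloodstream trypomastigotes; six per group. Oral gavage from 5 dpi for 5 consecutive days: test compound at 25 mg/kg b.i.d. (2.0 mg/mL in 10% EtOH, 0.1 M citrate pH 3.02), benznidazole at 100 mg/kg s.i.d. Parasites counted in 5 μL tail blood to 30 dpi; mortality followed daily to 40 dpi.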
# [15] = Toxicity in Swiss Webster mouse infected with Trypanosoma cruzi Y trypomastigotes assessed as body weight loss at 25 mg/kg, po administered twice daily via gavage for 5 days starting from 5 days post-infection and measured daily up to 40 days post-infection; type: organism-based; details: in vivo
# Procedure, shortened: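 Male Swiss Webster mice were infected i.p. with 10⁴ Y-strain trypomastigotes and treated by oral gavage for 5 days from 5 dpi. Regimens were 25 mg/kg b.i.d. (10% EtOH/citrate vehicle) or benznidazole 100 mg/kg s.i.d. Body weight and visual clinical signs were monitored, with daily mortality checks up to 40 dpi. There were six mice per group.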
# [16] = test system: Trypanosoma cruzi; assay: In vivo antitrypanosomal activity against Trypanosoma cruzi Y trypomastigotes infected in Swiss mouse assessed as reduction in parasitemia at 25 mg/kg, po administered twice daily for 5 days with 2 days interval for 3 cycles and measured 9 days post-infection by light microscopy relative to control; type: functional; parameters: scale not given: the % may be the effect or the level left
# Procedure, shortened: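 Male Swiss Webster mice infected i.p. with 10⁴ Y-strain bloodstream trypomastigotes; six per group. Oral gavage from 5 dpi for 15 days (three 5-day rounds, 2 days off): test compound 25 mg/kg b.i.d., benznidazole 100 mg/kg s.i.d. Parasites counted in 5 μL tail blood to 30 dpi; mortality followed to 53 dpi.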
# [17] = test system: Trypanosoma cruzi; assay: Antitrypanosomal activity against Trypanosoma cruzi Y amastigotes infected in Swiss mouse primary cardiac cells incubated for 168 hrs with media replenishment for every 48 hrs followed by compound washout and measured after 168 hrs by light microscopic method; type: functional, organism-based
# Procedure, shortened: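 Cardiac cells plated 24 h, then infected 24 h at 37 °C with Y-strain bloodstream trypomastigotes (parasite:host 10:1) and washed. Serial dilutions (up to 5 µM) for 168 h at 37 °C, drug medium renewed every 48 h. PBS rinse, 168 h drug-free. Giemsa-stained; infected cells and parasites per cell scored in 200 cells. EC50 from infection-index inhibition; two experiments, duplicate.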
# [18] = test system: Trypanosoma cruzi; assay: In vivo antitrypanosomal activity against Trypanosoma cruzi Y trypomastigotes infected in Swiss mouse assessed as reduction in parasitemia at 25 mg/kg, po administered twice daily via gavage for 5 days starting from 5 days post-infection in presence of cyclophosphamide by light microscopic method; type: functional, organism-based
# Procedure, shortened: (§2)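 Infected mice were dosed orally at 25 mg/kg b.i.d. from 5 dpi, either for 5 days or for 15 days (3 × 5 days, 2 days apart). Mice with negative parasitemia up to 30 days post-treatment then received cyclophosphamide i.p. at 50 mg/kg/day. This was given in three cycles of 4 days, each followed by 3 drug-free days. Tail-vein blood parasitemia was then read by light microscopy.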
# [19] = test system: Trypanosoma cruzi; assay: In vivo antitrypanosomal activity against Trypanosoma cruzi Y trypomastigotes infected in Swiss mouse assessed as reduction in parasitemia at 25 mg/kg, po administered twice daily for 5 days with 2 days interval for 3 cycles in presence of cyclophosphamide by light microscopy; type: functional, organism-based; procedure, shortened: as §2
smiles,measurement,setting,value
Nc1ccnc2c1c(I)cn2[C@@H]1O[C@H](CO)[C@@H](O)[C@H]1O,selectivity ratio,[1],> 1600
same,"remaining at 0 min, 5 µM",[2],100%
same,"remaining at 0.25 h, 5 µM",[3],96%
same,"remaining at 0.5 h, 5 µM",[4],95%
same,"remaining at 1 h, 5 µM",[5],94%
same,"remaining at 1 h, 5 µM",[6],101%
same,"remaining at 0.25 h, 5 µM",[7],88%
same,"remaining at 0 min, 5 µM",[8],100%
same,"remaining at 0.5 h, 5 µM",[9],94%
same,"remaining at 0 min, 5 µM",[10],100%
same,"remaining at 1 h, 5 µM",[11],92%
same,"remaining at 0.5 h, 5 µM",[12],99%
same,Activity,[13],95%
same,Activity,[14],Active
same,Activity,[15],Non-Toxic
same,Activity,[16],100%
same,EC50,[17],> 5 µM
same,Activity,[18],inactive
same,Activity,[19],inactive
